Assay results collected from several papers.
Target: TGF-beta receptor type-2 (TGFBR2, Homo sapiens, UniProt P37173)

SMILES | assay | conditions | remaining binding
O=C(NCCCN1CCOCC1)c1ccc(Nc2nccc(-c3cc4ccccc4s3)n2)cc1 | binding, competition with immobilised ligand | 1 µM | 64%
C[C@@H](c1ccc(-n2cnc3c(N)ncnc32)cc1)N1CCc2nn(C)c(Cc3ccccc3)c2C1=O | binding, competition with immobilised ligand | 0.1 µM | 84%
O=C(O)[C@@H]1[C@@H](Cn2nnc3ccccc3c2=O)CC[C@H]1C(=O)c1ccc(OCCC2CCOCC2)cc1 | cell-free assay, competition with immobilised ligand | 1 µM | 100%
COc1cnc(Nc2cccc(S(N)(=O)=O)c2)nc1N1CCN(c2ccccc2)CC1 | binding, competition with immobilised ligand | 1 µM | 100%
c1cnn2ncc(-c3ccnc(N4CCC45COC5)n3)c2c1 | binding | 1 µM | 36%
COc1ccc2c(O[C@@H]3C[C@H]4C(=O)N[C@]5(C(=O)O)CC5/C=C\CCCCC[C@H](NC(=O)OC5CCCC5)C(=O)N4C3)cc(-c3csc(NC(=O)C(C)C)n3)nc2c1C (stereo partly drawn) | cell-free assay, competition with immobilised ligand | 1 µM | 93%
O=C(c1ccc(Nc2nccc(-c3cc4ccccc4s3)n2)cc1)N1CCC(N2CCCC2)CC1 | binding, competition with immobilised ligand | 1 µM | 88%
CN(CCCC(F)(F)F)c1nccc(-c2cnn3ncccc23)n1 | binding | 1 µM | 73%
Nc1ncc2c(n1)-c1c([nH]c3ccc(C#CC4CC4)cc13)CCCC2 | binding, competition with immobilised ligand | 1 µM | 100%
COCCOc1nc(-c2ccc(Cl)nc2)nc2c1CN(C(=O)c1ncn3ccccc13)CC2 | cell-free assay, competition with immobilised ligand | 0.1 µM | 94%
O=C(c1ccc(Nc2ncc(Cl)c(-c3cc4ccccc4s3)n2)cc1)N1CCC(N2CCCC2)CC1 | binding, competition with immobilised ligand | 1 µM | 84%
CC1CCCN1c1nccc(-c2cnn3ncccc23)n1 (stereo not drawn) | binding | 1 µM | 100%
O=C(NS(=O)(=O)c1ccc(NCC2CCOCC2)c([N+](=O)[O-])c1)c1ccc(N2CCN(Cc3ccc(C(F)(F)F)cc3-c3ccc(Cl)cc3)CC2)cc1Oc1cnc2[nH]ccc2c1 | cell-free assay, competition with immobilised ligand | 1 µM | 76%
O=C(NCC1CCOCC1)c1n[nH]cc1NC(=O)c1c(F)cccc1F | binding, competition with immobilised ligand | 1 µM | 100%
COc1ccnn2ncc(-c3ccnc(N(C)C)n3)c12 | binding | 1 µM | 100%
CO[C@@H](C)c1c(Nc2ccc([C@@H](N(C)C(=O)C3CCS(=O)(=O)CC3)C(F)(F)F)cc2)cnc2cc(Cl)nn12 | cell-free assay, competition with immobilised ligand | 1 µM | 100%
c1cncc(-c2cccc(Nc3nccc(NC4CCCCC4)n3)c2)c1 | binding, competition with immobilised ligand | 10 µM | 30%
C[C@H]1CCN(c2nccc(-c3cnn4ncccc34)n2)C1 | binding | 1 µM | 60%
FC(F)(F)Oc1cccc(-c2cnc3ccc(-c4ccncc4)nn23)c1 | cell-free assay, competition with immobilised ligand | 5 µM | 66%
CN(C)c1nccc(-c2cnc3ncccn23)n1 | binding | 1 µM | 76%
O=C(N[C@H]1CCCCC/C=C\C2C[C@@]2(C(=O)O)NC(=O)[C@@H]2C[C@@H](Oc3ccncc3)CN2C1=O)OC1CCCC1 (stereo partly drawn) | cell-free assay, competition with immobilised ligand | 1 µM | 85%
